Compound activity as filed in PubChem.
S1P1 ag pot: activates or potentiates agonism at human S1P1 receptor; P21453; S1P1 CRE-bla cells, forskolin, beta-lactamase FRET, potentiator mode; S1P1 agonist co-added at EC20, 2 nM; 100% = saturating reference agonist, 0% = basal; activation, % at 9.5 µM; 56,000 tested, 0.57% active;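 active = activation above a cutoff set at the mean activation of all tested compounds plus 3 SD, cut at about 54% in these data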;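 also: forskolin at 4 µM as EC80 and the EC20 agonist is SEW2871; 100% = SEW2871 at its EC100 plus forskolin at EC80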
5HT1E ag: agonists of human 5-HT1E serotonin receptor; CHO 5-HT1E Ga15 NFAT-bla reporter, FRET; 0% DMSO wells, 100% control agonist wells; activation, % at 6 µM; 65,000 tested, 0.69% active; AID 574;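 active = activation above a set limit, the screen-wide mean activation plus 3 SD, cut at about 8.5% in these data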;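 also: 100% = positive control agonist at 1 µM giving full maximal response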
HTR1E antagonist: antagonists of human 5-HT1E serotonin receptor; P28566; CHO 5-HT1E Ga15 NFAT-bla reporter, FRET, antagonist; inhibition, % at 6 µM; 65,000 tested, 0.99% active;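 active = inhibition above a set limit, the mean inhibition across every tested compound plus 3 SD, cut at about 29% in these data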;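 also: signal is the 460 over 535 nm emission ratio of beta-lactamase substrate; 0% = agonist plus DMSO wells and 100% = wells without agonist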
S1P3 agonist: S1P3 (human) receptor agonism; S1P3 NFAT-BLA reporter cells, FRET ratio; relative to 1 µM S1P, basal subtracted; Q99500; 60,000 tested, 0.1% active; AID 373; activation, % at 4.5 µM;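 active = activation above the screen-wide mean plus 3 SD, cut at about 4.5% in these data, passing the limit was not always enough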
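Assay system: CHO cells stably expressing human S1P3, Gα16 and NFAT-β-lactamase reporter. Timing: overnight plating, 4 h compound 37 °C, 2 h substrate RT. Signal: β-lactamase FRET emission ratio 460/535 nm. Measure: percent activation versus median 1 µM S1P response, basal-subtracted, per plate. Repeats: primary screen single test, confirmation screen in triplicate.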
5-HT1A blocker: blocks the human serotonin 5-HT1a receptor; CHO 5-HT1a Ga15 NFAT-bla reporter, antagonist mode; inhibition, % at 10 µM; P08908; AID 612; 62,000 tested, 0.68% active;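 active = inhibition above the mean of all tested compounds plus 3 SD, cut at about 43% in these data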;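 also: receptor stimulated by 5-CT agonist at 100 nM near EC80; beta-lactamase reporter measured by ratiometric fluorescence of a cleavable substrate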
Target sequence (P08908 whole entry, looked up): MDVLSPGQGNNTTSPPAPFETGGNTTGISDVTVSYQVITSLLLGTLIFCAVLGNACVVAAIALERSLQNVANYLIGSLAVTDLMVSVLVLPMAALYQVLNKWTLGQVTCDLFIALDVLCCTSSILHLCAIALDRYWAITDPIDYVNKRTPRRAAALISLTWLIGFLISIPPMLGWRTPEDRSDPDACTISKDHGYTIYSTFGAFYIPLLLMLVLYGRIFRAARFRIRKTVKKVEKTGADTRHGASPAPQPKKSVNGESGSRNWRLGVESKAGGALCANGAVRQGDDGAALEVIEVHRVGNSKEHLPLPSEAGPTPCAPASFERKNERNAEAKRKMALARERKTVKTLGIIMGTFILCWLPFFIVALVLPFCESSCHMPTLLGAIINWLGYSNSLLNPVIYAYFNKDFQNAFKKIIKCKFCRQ
HTR1A agonist: activates the human 5-HT1a serotonin receptor | P08908 | CHO 5-HT1a Ga15 NFAT-bla reporter, FRET ratio; 0% basal, 100% maximal reference agonist | activation, % at 10 µM | 65,000 tested, 0.56% active | AID 567;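 active = activation above the screen-wide mean activation plus 3 SD, cut at about 19% in these data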;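 also: 0% = DMSO wells and 100% = 5-CT at EC100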
* = called active by the depositor. Shown are actives, neighbours in structure and some others; about 3% of the full set was active somewhere.

Results for CCOC(=O)N1CCN(C(=O)CSc2nnc(Cc3cccn3C)n2CCc2ccccc2)CC1 ?
S1P1 ag pot: -15; 5HT1E ag: 0; HTR1E antagonist: -11; S1P3 agonist: -1; 5-HT1A blocker: -6; HTR1A agonist: 0

How did CC(NC(=O)Nc1nnc(C(F)(F)F)s1)N1C(=O)C2C3C=CC(C3)C2C1=O (stereo not given) do in these assays?
S1P1 ag pot: -29; 5HT1E ag: -1; HTR1E antagonist: -2; S1P3 agonist: -1; 5-HT1A blocker: -1; HTR1A agonist: -3

How did CCCCC(c1nnnn1C1CCCC1)N1CCN(C2CCCCC2)CC1 (stereo not given) do in these assays?
S1P1 ag pot: -5; 5HT1E ag: 0; HTR1E antagonist: 5; S1P3 agonist: 0; 5-HT1A blocker: 50*; HTR1A agonist: -1

What do the screens show for `O=S(=O)(CCSc1nc2ccccc2o1)c1nc2ccccc2s1`?
S1P1 ag pot: 55; 5HT1E ag: -1; HTR1E antagonist: 22; S1P3 agonist: -1; 5-HT1A blocker: 47*; HTR1A agonist: -4

How did CCOC(=O)CN1CC23C=CC(O2)C(C(=O)Nc2ccc(C(C)=O)cc2)C3C1=O (stereo not given) do in these assays?
S1P1 ag pot: -8; 5HT1E ag: 0; HTR1E antagonist: 0; S1P3 agonist: 0; 5-HT1A blocker: -7; HTR1A agonist: 2

How did Cc1ccccc1Cn1cc(NC(=O)c2noc3c2CC(C(C)(C)C)CC3)cn1 (stereo not given) do in these assays?
S1P1 ag pot: -5; 5HT1E ag: 2; HTR1E antagonist: -3; S1P3 agonist: -1; 5-HT1A blocker: 6; HTR1A agonist: 26*

Results for CN(CCCCCNC(=O)/C=N/O)Cc1ccccc1 ?
S1P1 ag pot: 7; 5HT1E ag: -1; HTR1E antagonist: -11; S1P3 agonist: -4; HTR1A agonist: -1

How did CCN1CCN(c2nc3c(c(=O)[nH]c(=O)n3C)n2CCCSc2ncccn2)CC1 do in these assays?
S1P1 ag pot: 2; 5HT1E ag: 0; HTR1E antagonist: 0; S1P3 agonist: 0; 5-HT1A blocker: -6; HTR1A agonist: 62*

What do the screens show for `Cn1c(=O)cc(OCC(=O)NCCCN2CCN(c3cccc(Cl)c3)CC2)c2ccccc21`?
S1P1 ag pot: -9; 5HT1E ag: 9.3*; HTR1E antagonist: 2; S1P3 agonist: 0; 5-HT1A blocker: 28; HTR1A agonist: 1

Results for CCc1c(C)sc(NC(=O)c2cc(C)on2)c1C#N ?
S1P1 ag pot: -1; 5HT1E ag: 0; HTR1E antagonist: -3; S1P3 agonist: 0; 5-HT1A blocker: 0; HTR1A agonist: -2

Results for COc1cccc(OCC(O)CN2CCC(Cc3ccccc3)CC2)c1 (stereo not given) ?
S1P1 ag pot: 2; 5HT1E ag: 1; HTR1E antagonist: -1; S1P3 agonist: -1; 5-HT1A blocker: 52*; HTR1A agonist: 9

What do the screens show for `CC(=O)C1=C(C)Nc2ncnn2C1c1ccc(Cl)cc1` (stereo not given)?
5HT1E ag: -1; HTR1E antagonist: 6; S1P3 agonist: 0; 5-HT1A blocker: -7; HTR1A agonist: -1

How did CCCCCOc1ccc(N2C(=O)CC(N(O)c3ccccc3)C2=O)cc1 (stereo not given) do in these assays?
S1P1 ag pot: -12; 5HT1E ag: 0; HTR1E antagonist: 5; S1P3 agonist: -1; 5-HT1A blocker: -1; HTR1A agonist: -1

What do the screens show for `COc1ccc(CN2CCN(c3cccc(C)c3C)CC2)cc1OC`?
5HT1E ag: 24*; HTR1E antagonist: 11; S1P3 agonist: 0; 5-HT1A blocker: 6; HTR1A agonist: 29*

What do the screens show for `O=C(NCc1ccco1)C1(S(=O)(=O)c2ccc(Cl)cc2)CC1`?
S1P1 ag pot: 4; 5HT1E ag: 0; HTR1E antagonist: 3; S1P3 agonist: 0; 5-HT1A blocker: -4; HTR1A agonist: -2

Results for CCSc1nc2cc(C(=O)OC)ccc2c(=O)n1CC ?
5HT1E ag: 0; HTR1E antagonist: -8; S1P3 agonist: 0; 5-HT1A blocker: 2; HTR1A agonist: -1

How did O=c1nc(-c2ccccc2)n(-c2ccccc2)c2ncccc12 do in these assays?
S1P1 ag pot: -7; 5HT1E ag: 0; HTR1E antagonist: 2; S1P3 agonist: -1; 5-HT1A blocker: 2; HTR1A agonist: -1

Results for N#Cc1nc(-c2ccccc2Cl)oc1N1CCCCC1 ?
S1P1 ag pot: -15; 5HT1E ag: 0; HTR1E antagonist: 33*; S1P3 agonist: -4; HTR1A agonist: -1

How did CCCCOc1ccc(-c2nnn(CC(=O)NCc3ccco3)n2)cc1 do in these assays?
S1P1 ag pot: 37; 5HT1E ag: 0; HTR1E antagonist: 29*; S1P3 agonist: -1; 5-HT1A blocker: 35; HTR1A agonist: -3

What do the screens show for `CCN(CC)S(=O)(=O)c1ccc(NC(=O)COc2c(OC)cccc2OC)cc1`?
S1P1 ag pot: -32; 5HT1E ag: 0; HTR1E antagonist: 13; S1P3 agonist: 0; 5-HT1A blocker: -16; HTR1A agonist: -1

How did CSCC[C@H](NC(=O)Nc1ccc(C)cc1C)C(=O)O do in these assays?
S1P1 ag pot: 11; 5HT1E ag: 0; HTR1E antagonist: 5; S1P3 agonist: 1; 5-HT1A blocker: -4; HTR1A agonist: 111*

Results for Brc1ccc(C2=Nn3c(nnc3-c3n[nH]c4c3CCC4)SC2)cc1 ?
S1P1 ag pot: -49; 5HT1E ag: 0; HTR1E antagonist: 57*; S1P3 agonist: 2; 5-HT1A blocker: 30; HTR1A agonist: -1

Results for Cn1c(=O)oc2cc(S(=O)(=O)Nc3ccc4c(c3)OCO4)ccc21 ?
S1P1 ag pot: -7; 5HT1E ag: 0; HTR1E antagonist: 3; S1P3 agonist: -1; 5-HT1A blocker: 10; HTR1A agonist: -4

What do the screens show for `CC1=C(C(=O)Nc2ccccc2C)C(c2ccc(C)o2)N2C(=O)CSC2=N1` (stereo not given)?
S1P1 ag pot: -10; 5HT1E ag: 0; HTR1E antagonist: 1; S1P3 agonist: -1; 5-HT1A blocker: -8; HTR1A agonist: 0

How did Cc1c[nH]c2cccc(OCC(O)CNC(C)(C)C)c12 (stereo not given) do in these assays?
S1P1 ag pot: -12; 5HT1E ag: 2; HTR1E antagonist: 1; S1P3 agonist: 0; 5-HT1A blocker: 82*; HTR1A agonist: -3

Results for CC1(C)Cc2ccccc2-c2nc(NCCCO)n(-c3ccccc3)c(=O)c21 ?
S1P1 ag pot: -2; 5HT1E ag: 1; HTR1E antagonist: 11; S1P3 agonist: 2; 5-HT1A blocker: -19; HTR1A agonist: 1

How did CCn1nnnc1-c1ccc(OC)c(S(=O)(=O)NCCc2ccccc2)c1 do in these assays?
S1P1 ag pot: 16; 5HT1E ag: 0; HTR1E antagonist: -3; S1P3 agonist: -1; 5-HT1A blocker: 5; HTR1A agonist: -8

Results for Cc1cc(C(=O)CSc2nnc(C3COc4ccccc4O3)n2C)c(C)n1-c1ccc(F)cc1 (stereo not given) ?
S1P1 ag pot: 29; 5HT1E ag: 0; HTR1E antagonist: 30*; S1P3 agonist: 4; 5-HT1A blocker: 28; HTR1A agonist: -3
